Assay [1] in a line: reduced viability of SK-BR-3 breast cancer cells – cell-based, 24 h, human, pilot screen (AID 572;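 active means viability at or below 10% of carrier control in both of two separate runs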;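 further: compound exposure lasted between 18 and 24 h rather than exactly 24 h; 100% = carrier-treated control wells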). As to conditions: SK-BR-3 viability, CellTiter-Glo luminescence, at 10 µM, stronger effect = lower value. (In general: In ATP-based viability assays light output follows the ATP content of the culture.)
Assay [2] can be described thus: HUVEC growth inhibition – cell-based, human, primary screen (AID 575;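 active means viability at or below 30% in both replicate assays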;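 further: 100% = median of untreated cell wells with 0.1% DMSO on each plate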). As to conditions: HUVEC proliferation, CellTiter-Glo luminescence, 72 h; at 10 µM; stronger effect = lower value. In short, it runs like this: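 system = HUVEC primary cells | amount = 1250 cells/well | buffer or medium = supplemented EBM, 2% fetal bovine serum | dosing = single-point 10 µM, DMSO 0.1% final | times = 72 h compound incubation | detection = CTG luminescence | read-out = % viability relative to median vehicle-well signal on each plate | control set = vehicle and MePR control wells | format = collagen-coated 384-well format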

A short description of assay [3]: H69AR cell proliferation blockers – human, duplicate replicates, primary screen (AID 580;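 active means viability at or under a set limit in both replicates, limit being median viability minus 3 SD, cut at about 48% in these data, passing the limit was not always enough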;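 further: 100% = mean luminescence of untreated wells and 0% = no signal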). As to conditions: H69AR lung tumor cells viability, ATP luminescence, 72 h; at 10 µM; stronger effect = lower value.
A short description of assay [4]: MRP1 drug-resistance reversers in H69AR cells – cell-based, doxorubicin co-treatment, pilot screen (AID 601). The settings on record: CellTiter-Glo, 72 h, at 10 µM; for differential viability (reversal): stronger effect = higher value.
The nature of assay [5]: yeast transport mutant growth inhibition pilot in 384-well plates, post-Golgi transport modulator project (AID 636; in the data active means inhibition above about 31%). As to conditions: absorbance 615 nm, about 18 h, stronger effect = higher value.
Assay [6] is described as follows: growth suppression of yeast trafficking mutant, preliminary HTS, modulators of trafficking downstream of Golgi apparatus project, 1536-format plate, OD 615 nm (AID 637; in the data active means inhibition above about 30%). The settings on record: yeast transport mutant growth, absorbance 615 nm, 18 h; stronger effect = higher value.
Setting [7] is: H69AR cells + 2 uM doxorubicin, measured here: viability with 2 uM doxorubicin, stronger effect = lower value.
[8] abbreviates: H69AR cells, compound alone cytotoxicity.

Activity calls are given as the source filed them.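 How the source made its calls, unless noted: active means viability loss from added drug above about 55%, and viability with drug at most 40%, in both replicates (limit read from the data, passing the limit was not always enough); inconclusive means both conditions met in only one replicate; inactive means neither replicate meets both conditions.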

What is called viability is a read-out of living cells in per cent, often relative to untreated cells. For orientation: inhibition means the relative decrease from the control value, in per cent. As for `O=C1c2oc3ccccc3c(=O)c2C(c2cccnc2)N1Cc1ccco1` (stereo not drawn), the viability in assay [1] is 98% (inactive); in assay [2], 106% (inactive); in assay [3] it was 87.8% (inactive); in assay [4] (setting [7]), 88.4%; in assay [4] (setting [8]) it was 87.8%. Also, in assay [4] (H69AR cells + 2 uM doxorubicin), the differential viability (reversal) is -0.59% (inactive). The figures for the inhibition in assay [5] and in assay [6] were -0.96% (inactive) and -2.36% (inactive), respectively.
Consider `CC(=O)Nc1ccccc1O`, for which the viability in assay [1] is 111% (inactive); in assay [2] it was 102% (inactive); in assay [3], 96.1% (inactive); in assay [4] (setting [7]), 95.7%; in assay [4] (setting [8]) it was 96.1%. In assay [4] (H69AR cells + 2 uM doxorubicin), the differential viability (reversal) was 0.37% (inactive). The inhibition in assay [5] is -0.13% (inactive); in assay [6] it was 4.5% (inactive).
Turning to `O=C(C1=C(O)C(=O)N(c2ncccn2)C1c1cccc(Cl)c1)c1ccco1` (stereo not drawn), the viability was 119% (inactive) in assay [1]; 93% (inactive) in assay [2]; 89.2% (inactive) in assay [3]; 92.4% in assay [4] (setting [7]); 89.2% in assay [4] (setting [8]). In assay [4] (H69AR cells + 2 uM doxorubicin), the differential viability (reversal) was -3.12% (inactive). Moreover, the inhibition in assay [5] was 2.33% (inactive); in assay [6], 1.29% (inactive).
With `CC(OC(=O)c1ccco1)C(=O)NCc1cccs1` (stereo not drawn), the viability is 119% (inactive) in assay [1]; 90.3% (inactive) in assay [2]; 97.4% (inactive) in assay [3]; 103% in assay [4] (setting [7]); 97.4% in assay [4] (setting [8]). Also, the differential viability (reversal) in assay [4] (H69AR cells + 2 uM doxorubicin) was -5.53% (inactive). In addition, the inhibition in assay [5] is -4.25% (inactive); in assay [6], -4.55% (inactive).
Take `Cc1ccc2c(C)nc(NC3=NCN(C(C)C)CN3)nc2c1`: the viability was 106% (inactive) in assay [1]; 94.3% (inactive) in assay [2]; 84.3% (inactive) in assay [3]; 99.7% in assay [4] (setting [7]); 84.3% in assay [4] (setting [8]). The differential viability (reversal) in assay [4] (H69AR cells + 2 uM doxorubicin) was -15.4% (inactive). In addition, the results for the inhibition in assay [5] and in assay [6] were -5.89% (inactive) and 0.48% (inactive), respectively.
As for `CC(=O)c1c(C)[nH]c(C(=O)Nc2c(C)n(C)n(-c3ccccc3)c2=O)c1C`, the viability was 82% (inactive) in assay [1]; 101% (inactive) in assay [2]; 90.2% (inactive) in assay [3]; 82.2% in assay [4] (setting [7]); 90.2% in assay [4] (setting [8]). In addition, the differential viability (reversal) in assay [4] (H69AR cells + 2 uM doxorubicin) is 7.98% (inactive). In addition, the figures for the inhibition in assay [5] and in assay [6] were -8.63% (inactive) and 0% (inactive), respectively.
For the compound `O=S(=O)(c1ccc2c(c1)OCCO2)N1CCC(n2nnc3cc(F)ccc32)CC1`, the viability in assay [1] was 91% (inactive); in assay [2] it was 74.8% (inactive); in assay [3], 84.2% (inactive); in assay [4] (setting [7]), 90.1%; in assay [4] (setting [8]) it was 84.2%. Besides, the differential viability (reversal) in assay [4] (H69AR cells + 2 uM doxorubicin) is -5.86% (inactive). For the same compound, the inhibition in assay [5] was -9.04% (inactive); in assay [6], -1.77% (inactive).
As for `CC1(C)CC(=O)C2=C(C1)Nc1ccccc1N=C2`, the viability was 66% (inactive) in assay [1]; 82.3% (inactive) in assay [2]; 70.3% (inactive) in assay [3]; 90% in assay [4] (setting [7]); 70.3% in assay [4] (setting [8]). Further, the differential viability (reversal) in assay [4] (H69AR cells + 2 uM doxorubicin) is -19.7% (inactive). Further, the results for the inhibition in assay [5] and in assay [6] were -0.41% (inactive) and 2.73% (inactive), respectively.
For `COc1cccc(C=Nc2ccc3c(c2)OCCO3)c1O`, the viability in assay [1] was 115% (inactive); in assay [2], 79.2% (inactive); in assay [3], 83% (inactive); in assay [4] (setting [7]), 95%; in assay [4] (setting [8]) it was 83%. In assay [4] (H69AR cells + 2 uM doxorubicin), the differential viability (reversal) was -12% (inactive). In addition, the inhibition in assay [5] was 1.95% (inactive); in assay [6], -0.33% (inactive).
Turning to `COc1cc2cc(C(c3nnnn3C3CCCC3)N(C)C3CCCCC3)c(=O)[nH]c2cc1OC` (stereo not drawn), the viability in assay [1] is 81% (inactive); in assay [2], 85.2% (inactive); in assay [3], 81.9% (inactive); in assay [4] (setting [7]), 86.2%; in assay [4] (setting [8]), 81.9%. Further, the differential viability (reversal) in assay [4] (H69AR cells + 2 uM doxorubicin) is -4.31% (inactive). For the same compound, the results for the inhibition in assay [5] and in assay [6] were -1.3% (inactive) and -2.13% (inactive), respectively.
For the compound `C=CCOc1ccc(C2/C(=C(\O)c3c(C)[nH]c(C(=O)OC)c3C)C(=O)C(=O)N2CCN(C)C)cc1` (stereo not drawn), the viability was 95% (inactive) in assay [1]; 82.7% (inactive) in assay [2]; 90.2% (inactive) in assay [3]; 95.9% in assay [4] (setting [7]); 90.2% in assay [4] (setting [8]). For the same compound, the differential viability (reversal) in assay [4] (H69AR cells + 2 uM doxorubicin) is -5.67% (inactive). Also, the inhibition was 0.52% (inactive) in assay [5] and 11.5% (inactive) in assay [6].
As to `CC1=C(/C=C/C(C)=C/C=C/C(C)=C/C(=O)O)C(C)(C)CCC1`, the viability is 84% (inactive) in assay [1]; 83.7% (inactive) in assay [2]; 104% (inactive) in assay [3]; 102% in assay [4] (setting [7]); 104% in assay [4] (setting [8]). Further, the differential viability (reversal) in assay [4] (H69AR cells + 2 uM doxorubicin) was 2% (inactive). Further, the inhibition in assay [5] was 0.91% (inactive); in assay [6], 8.67% (inactive).
Turning to `O=C(Nc1nnc(C2CCCC2)s1)C1CCN(S(=O)(=O)c2ccc(Cl)cc2)CC1`, the viability is 92% (inactive) in assay [1]; 94.4% (inactive) in assay [2]; 72.3% (inactive) in assay [3]; 68.5% in assay [4] (setting [7]); 72.3% in assay [4] (setting [8]). Besides, the differential viability (reversal) in assay [4] (H69AR cells + 2 uM doxorubicin) is 3.83% (inactive). The inhibition in assay [5] is -5.87% (inactive); in assay [6], -5.64% (inactive).
In the case of `Cc1ccc(Cl)cc1N1CCN(C(=O)CN2C(=O)c3cccc4cccc2c34)CC1`, the viability in assay [1] is 94.5% (inactive); in assay [2], 66.6% (inactive); in assay [3] it was 72.1% (inactive); in assay [4] (setting [7]), 76.3%; in assay [4] (setting [8]), 72.1%. In assay [4] (H69AR cells + 2 uM doxorubicin), the differential viability (reversal) is -4.18% (inactive). The inhibition in assay [5] is -4.42% (inactive); in assay [6], 3.65% (inactive).
On to `CCOc1cccc(C(=O)N(Cc2ccco2)C2CCS(=O)(=O)C2)c1` (stereo not drawn), for which the viability in assay [1] is 96% (inactive); in assay [2], 109% (inactive); in assay [3], 97.6% (inactive); in assay [4] (setting [7]), 89.5%; in assay [4] (setting [8]) it was 97.6%. Further, the differential viability (reversal) in assay [4] (H69AR cells + 2 uM doxorubicin) is 8.11% (inactive). Besides, the inhibition was -5.95% (inactive) in assay [5] and -1.09% (inactive) in assay [6].
For `CCCc1nc(NCc2ccncc2)c2nnn(Cc3ccccc3F)c2n1`, the viability in assay [1] was 99% (inactive); in assay [2] it was 107% (inactive); in assay [3] it was 54.5% (inactive); in assay [4] (setting [7]), 45.9%; in assay [4] (setting [8]), 54.5%. Besides, the differential viability (reversal) in assay [4] (H69AR cells + 2 uM doxorubicin) was 8.61% (inactive). In addition, the inhibition in assay [5] is -1.37% (inactive); in assay [6], -3.39% (inactive).

For the origin of these results see PubChem BioAssay.
